Tests used:
[1] = target: Inhibitor of nuclear factor kappa-B kinase subunit epsilon (Homo sapiens) (UniProt Q14164); experiment: Binding affinity to wild-type human full length IKK-epsilon (M1 to V716 residues) expressed in HEK293 cells at 1 uM by Kinomescan method relative to control; format: cell-based
[2] = target: Tyrosine-protein kinase JAK1 (Homo sapiens) (UniProt P23458); experiment: Binding affinity to wild-type human partial length JAK1 JH1 catalytic domain (V856 to K1154 residues) expressed in Escherichia coli BL21 at 1 uM by Kinomescan method relative to control
[3] = target: Tyrosine-protein kinase JAK3 (Homo sapiens) (UniProt P52333); experiment: Binding affinity to wild-type human partial length JAK3 JH1 catalytic domain (I781 to S1124 residues) expressed in HEK293 cells at 1 uM by Kinomescan method relative to control; format: cell-based
[4] = system: Phosphatidylinositol 4,5-bisphosphate 3-kinase catalytic subunit alpha isoform (Homo sapiens), P42336 [Q546K]; experiment: Binding affinity to human partial length PIK3CA Q546K mutant (R108 to N1068 residues) expressed in HEK293 cells at 1 uM by Kinomescan method relative to control; format: cell-based
[5] = target: LIM domain kinase 1 (Homo sapiens) (UniProt P53667); experiment: Binding affinity to wild-type human full length LIMK1 (M1 to D647 residues) expressed in Escherichia coli BL21 at 1 uM by Kinomescan method relative to control
How it was run: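 Run as one kinome-wide competition binding panel with each compound at a single fixed concentration. Results were plotted as a kinome-wide selectivity map.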

[6] = system: Proto-oncogene tyrosine-protein kinase receptor Ret (Homo sapiens), P07949 [V804M]; experiment: Binding affinity to human partial length RET V804M mutant (E713 to D1014 residues) expressed in Escherichia coli BL21 at 1 uM by Kinomescan method relative to control
[7] = target: Serine/threonine-protein kinase 32C (Homo sapiens) (UniProt Q86UX6); experiment: Binding affinity to wild-type human partial length YANK3 (M68 to G486 residues) expressed in Escherichia coli BL21 at 1 uM by Kinomescan method relative to control
[8] = target: Calcium/calmodulin-dependent protein kinase kinase 1 (Homo sapiens) (UniProt Q8N5S9); experiment: Binding affinity to wild-type human partial length CAMKK1 (R65 to E414 residues) expressed in Escherichia coli BL21 at 1 uM by Kinomescan method relative to control
[9] = target: Bone morphogenetic protein receptor type-1B (Homo sapiens) (UniProt O00238); experiment: Binding affinity to wild-type human partial length BMPR1B (D178 to L502 residues) expressed in HEK293 cells at 1 uM by Kinomescan method relative to control; format: cell-based
[10] = system: Epidermal growth factor receptor (Homo sapiens), P00533 [UNDEFINED MUTATION]; experiment: Binding affinity to human partial length EGFR L747-E749del/A750P mutant expressed in Escherichia coli BL21 at 1 uM by Kinomescan method relative to control
[11] = target: Cyclin-dependent kinase 4/cyclin D1 (Homo sapiens) (UniProt P11802+P24385); experiment: Binding affinity to wild-type human full length CDK4/cyclinD1 (M1 to E303 residues) expressed in HEK293 cells at 1 uM by Kinomescan method relative to control; format: cell-based
[12] = target: Calcium/calmodulin-dependent protein kinase type IV (Homo sapiens) (UniProt Q16566); experiment: Binding affinity to wild-type human partial length CAMK4 (A22 to A322 residues) expressed in Escherichia coli BL21 at 1 uM by Kinomescan method relative to control
[13] = target: Serine/threonine-protein kinase TAO2 (Homo sapiens) (UniProt Q9UL54); experiment: Binding affinity to wild-type human partial length TAOK2 (M1 to A320 residues) expressed in HEK293 cells at 1 uM by Kinomescan method relative to control; format: cell-based
[14] = target: Phosphorylase b kinase gamma catalytic chain, skeletal muscle/heart isoform (Homo sapiens) (UniProt Q16816); experiment: Binding affinity to wild-type human full length PHKG1 (M1 to Y387 residues) expressed in Escherichia coli BL21 at 1 uM by Kinomescan method relative to control
How it was run: (§1)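 Kinome-wide competition binding panel run by an outside provider, with each compound tested at a single concentration. Activity is read against the kinase panel.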

[15] = system: Proto-oncogene tyrosine-protein kinase receptor Ret (Homo sapiens), P07949 [V804L]; experiment: Binding affinity to human partial length RET V804L mutant (E713 to D1014 residues) expressed in Escherichia coli BL21 at 1 uM by Kinomescan method relative to control
[16] = system: Phosphatidylinositol 4,5-bisphosphate 3-kinase catalytic subunit alpha isoform (Homo sapiens), P42336 [M1043I]; experiment: Binding affinity to human partial length PIK3CA M1043I mutant (R108 to N1068 residues) expressed in HEK293 cells at 1 uM by Kinomescan method relative to control; format: cell-based
[17] = target: Serine/threonine-protein kinase ULK2 (Homo sapiens) (UniProt Q8IYT8); experiment: Binding affinity to wild-type human partial length ULK2 (M1 to S301 residues) expressed in HEK293 cells at 1 uM by Kinomescan method relative to control; format: cell-based
[18] = target: Serine/threonine-protein kinase PAK 1 (Homo sapiens) (UniProt Q13153); experiment: Binding affinity to wild-type human partial length PAK1 (S149 to H545 residues) expressed in Escherichia coli BL21 at 1 uM by Kinomescan method relative to control
[19] = target: Serine/threonine-protein kinase pim-3 (Homo sapiens) (UniProt Q86V86); experiment: Binding affinity to wild-type human partial length PIM3 (G16 to A317 residues) expressed in Escherichia coli BL21 at 1 uM by Kinomescan method relative to control
[20] = target: NUAK family SNF1-like kinase 1 (Homo sapiens) (UniProt O60285); experiment: Binding affinity to wild-type human partial length ARK5 (E25 to I332 residues) expressed in Escherichia coli BL21 at 1 uM by Kinomescan method relative to control; how it was run: as §1
[21] = target: Aurora kinase C (Homo sapiens) (UniProt Q9UQB9); experiment: Binding affinity to wild-type human full length AURKC (M1 to S275 residues) expressed in Escherichia coli BL21 at 1 uM by Kinomescan method relative to control
[22] = target: Focal adhesion kinase 1 (Homo sapiens) (UniProt Q05397); experiment: Binding affinity to wild-type human partial length FAK (D402 to R696 residues) expressed in Escherichia coli BL21 at 1 uM by Kinomescan method relative to control
[23] = target: Discoidin domain-containing receptor 2 (Homo sapiens) (UniProt Q16832); experiment: Binding affinity to wild-type human partial length DDR2 (V555 to E855 residues) expressed in HEK293 cells at 1 uM by Kinomescan method relative to control; format: cell-based
[24] = target: Mast/stem cell growth factor receptor Kit (Homo sapiens) (UniProt P10721); experiment: Binding affinity to wild-type human partial length KIT (I571 to D952 residues) expressed in Escherichia coli BL21 at 1 uM by Kinomescan method relative to control

Calcium/calmodulin-dependent protein kinase type IV (Homo sapiens), sequence (Q16566 whole entry, the tested form may be a part): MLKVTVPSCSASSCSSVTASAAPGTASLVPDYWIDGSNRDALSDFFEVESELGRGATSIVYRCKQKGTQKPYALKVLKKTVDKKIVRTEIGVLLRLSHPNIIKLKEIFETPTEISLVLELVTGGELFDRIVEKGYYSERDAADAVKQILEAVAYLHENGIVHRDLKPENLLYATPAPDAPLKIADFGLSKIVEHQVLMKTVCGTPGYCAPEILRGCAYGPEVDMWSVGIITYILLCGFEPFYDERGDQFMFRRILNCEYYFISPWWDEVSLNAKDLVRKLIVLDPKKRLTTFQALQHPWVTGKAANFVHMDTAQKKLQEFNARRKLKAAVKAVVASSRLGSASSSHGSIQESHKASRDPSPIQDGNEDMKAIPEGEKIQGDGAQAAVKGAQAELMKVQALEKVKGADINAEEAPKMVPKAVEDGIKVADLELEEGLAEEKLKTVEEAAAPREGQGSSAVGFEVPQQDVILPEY
Proto-oncogene tyrosine-protein kinase receptor Ret (Homo sapiens), P07949 [V804M], sequence (P07949 whole entry V804M, the tested form may be a part): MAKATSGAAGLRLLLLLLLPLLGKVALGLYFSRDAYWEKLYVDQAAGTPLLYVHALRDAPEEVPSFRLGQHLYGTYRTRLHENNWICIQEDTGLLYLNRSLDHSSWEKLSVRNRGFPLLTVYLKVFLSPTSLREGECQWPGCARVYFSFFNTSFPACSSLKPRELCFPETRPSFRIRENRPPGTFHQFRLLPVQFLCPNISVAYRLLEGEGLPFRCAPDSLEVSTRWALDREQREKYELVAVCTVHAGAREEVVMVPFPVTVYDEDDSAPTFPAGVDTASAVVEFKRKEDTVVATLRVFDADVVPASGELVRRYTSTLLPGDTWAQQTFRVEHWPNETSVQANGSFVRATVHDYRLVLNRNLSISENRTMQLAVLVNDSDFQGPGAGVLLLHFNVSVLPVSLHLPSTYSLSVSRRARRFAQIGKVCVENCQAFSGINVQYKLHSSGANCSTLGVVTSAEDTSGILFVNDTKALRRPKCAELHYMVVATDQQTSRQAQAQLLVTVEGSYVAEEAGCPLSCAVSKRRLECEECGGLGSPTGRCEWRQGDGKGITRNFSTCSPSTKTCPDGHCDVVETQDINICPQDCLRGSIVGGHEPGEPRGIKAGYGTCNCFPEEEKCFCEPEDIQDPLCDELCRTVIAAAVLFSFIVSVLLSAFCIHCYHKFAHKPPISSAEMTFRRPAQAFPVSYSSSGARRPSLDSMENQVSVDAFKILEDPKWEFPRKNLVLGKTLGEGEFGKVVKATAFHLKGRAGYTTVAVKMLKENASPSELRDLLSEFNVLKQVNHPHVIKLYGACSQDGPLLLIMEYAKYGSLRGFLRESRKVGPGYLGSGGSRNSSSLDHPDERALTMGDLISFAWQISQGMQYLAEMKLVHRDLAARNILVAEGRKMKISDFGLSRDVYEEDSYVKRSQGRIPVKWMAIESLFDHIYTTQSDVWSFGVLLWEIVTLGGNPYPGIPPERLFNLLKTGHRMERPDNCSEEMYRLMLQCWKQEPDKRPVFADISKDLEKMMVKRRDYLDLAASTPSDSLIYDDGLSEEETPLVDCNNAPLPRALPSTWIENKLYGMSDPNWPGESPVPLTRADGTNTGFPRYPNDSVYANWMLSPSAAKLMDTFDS
Serine/threonine-protein kinase ULK2 (Homo sapiens), sequence (Q8IYT8 whole entry, the tested form may be a part): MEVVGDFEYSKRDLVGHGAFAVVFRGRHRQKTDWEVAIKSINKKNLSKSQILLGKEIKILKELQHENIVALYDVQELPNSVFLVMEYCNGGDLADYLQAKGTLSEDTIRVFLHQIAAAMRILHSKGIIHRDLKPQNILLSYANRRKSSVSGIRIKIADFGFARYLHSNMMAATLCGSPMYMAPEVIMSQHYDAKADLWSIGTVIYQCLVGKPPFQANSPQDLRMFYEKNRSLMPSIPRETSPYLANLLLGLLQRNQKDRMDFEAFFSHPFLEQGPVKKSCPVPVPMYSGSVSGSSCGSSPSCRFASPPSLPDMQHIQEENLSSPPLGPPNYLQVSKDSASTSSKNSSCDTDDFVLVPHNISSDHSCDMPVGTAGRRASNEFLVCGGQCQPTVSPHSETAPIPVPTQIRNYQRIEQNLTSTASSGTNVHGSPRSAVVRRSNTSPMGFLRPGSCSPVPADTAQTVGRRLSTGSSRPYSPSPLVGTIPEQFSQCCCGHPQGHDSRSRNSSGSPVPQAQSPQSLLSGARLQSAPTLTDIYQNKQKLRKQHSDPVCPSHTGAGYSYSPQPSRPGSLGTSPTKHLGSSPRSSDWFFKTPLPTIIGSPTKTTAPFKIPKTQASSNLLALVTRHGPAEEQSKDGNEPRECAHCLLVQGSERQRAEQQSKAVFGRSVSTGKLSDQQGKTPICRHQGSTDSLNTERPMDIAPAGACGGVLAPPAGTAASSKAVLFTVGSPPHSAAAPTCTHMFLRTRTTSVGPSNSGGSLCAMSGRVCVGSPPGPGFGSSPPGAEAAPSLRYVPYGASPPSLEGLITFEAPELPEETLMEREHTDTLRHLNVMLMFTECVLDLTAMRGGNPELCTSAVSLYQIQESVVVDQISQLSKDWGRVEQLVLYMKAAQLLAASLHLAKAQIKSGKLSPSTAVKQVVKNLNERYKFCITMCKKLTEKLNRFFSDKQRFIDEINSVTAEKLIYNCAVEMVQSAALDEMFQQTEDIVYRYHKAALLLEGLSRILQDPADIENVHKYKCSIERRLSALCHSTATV
Epidermal growth factor receptor (Homo sapiens), P00533 [UNDEFINED MUTATION], sequence (P00533 whole entry, looked up, stated change not applied, the tested form may be a part): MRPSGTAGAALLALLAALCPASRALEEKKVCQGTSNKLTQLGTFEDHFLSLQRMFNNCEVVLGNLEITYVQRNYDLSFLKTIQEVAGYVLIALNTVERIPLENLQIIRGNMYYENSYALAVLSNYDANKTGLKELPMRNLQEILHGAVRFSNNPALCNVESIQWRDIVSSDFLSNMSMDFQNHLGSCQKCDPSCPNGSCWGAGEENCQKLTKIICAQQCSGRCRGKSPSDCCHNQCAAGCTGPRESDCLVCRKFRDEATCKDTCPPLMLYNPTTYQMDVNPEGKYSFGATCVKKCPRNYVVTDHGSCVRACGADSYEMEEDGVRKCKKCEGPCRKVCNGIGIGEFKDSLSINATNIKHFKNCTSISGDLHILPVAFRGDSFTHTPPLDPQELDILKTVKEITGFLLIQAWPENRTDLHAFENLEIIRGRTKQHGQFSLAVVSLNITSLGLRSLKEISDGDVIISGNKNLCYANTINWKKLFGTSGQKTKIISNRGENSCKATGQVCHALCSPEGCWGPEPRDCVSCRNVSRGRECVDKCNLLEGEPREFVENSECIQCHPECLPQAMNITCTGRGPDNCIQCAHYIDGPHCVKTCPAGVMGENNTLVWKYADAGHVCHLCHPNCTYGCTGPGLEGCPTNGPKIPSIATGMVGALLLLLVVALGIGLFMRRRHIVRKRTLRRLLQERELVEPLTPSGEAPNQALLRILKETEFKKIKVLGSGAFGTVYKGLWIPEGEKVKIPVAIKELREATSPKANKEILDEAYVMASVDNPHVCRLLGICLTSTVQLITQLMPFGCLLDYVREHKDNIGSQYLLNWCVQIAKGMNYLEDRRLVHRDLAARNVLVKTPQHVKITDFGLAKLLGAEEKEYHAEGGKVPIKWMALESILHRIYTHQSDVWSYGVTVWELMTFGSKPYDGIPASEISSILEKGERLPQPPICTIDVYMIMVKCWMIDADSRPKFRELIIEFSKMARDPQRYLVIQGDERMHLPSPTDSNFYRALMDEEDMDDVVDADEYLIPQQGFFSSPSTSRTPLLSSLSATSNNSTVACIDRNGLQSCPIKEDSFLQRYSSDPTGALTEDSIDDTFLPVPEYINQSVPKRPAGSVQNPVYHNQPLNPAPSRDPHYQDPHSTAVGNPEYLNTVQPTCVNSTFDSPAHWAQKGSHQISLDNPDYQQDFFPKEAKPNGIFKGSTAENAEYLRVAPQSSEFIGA
Bone morphogenetic protein receptor type-1B (Homo sapiens), sequence (O00238 whole entry, the tested form may be a part): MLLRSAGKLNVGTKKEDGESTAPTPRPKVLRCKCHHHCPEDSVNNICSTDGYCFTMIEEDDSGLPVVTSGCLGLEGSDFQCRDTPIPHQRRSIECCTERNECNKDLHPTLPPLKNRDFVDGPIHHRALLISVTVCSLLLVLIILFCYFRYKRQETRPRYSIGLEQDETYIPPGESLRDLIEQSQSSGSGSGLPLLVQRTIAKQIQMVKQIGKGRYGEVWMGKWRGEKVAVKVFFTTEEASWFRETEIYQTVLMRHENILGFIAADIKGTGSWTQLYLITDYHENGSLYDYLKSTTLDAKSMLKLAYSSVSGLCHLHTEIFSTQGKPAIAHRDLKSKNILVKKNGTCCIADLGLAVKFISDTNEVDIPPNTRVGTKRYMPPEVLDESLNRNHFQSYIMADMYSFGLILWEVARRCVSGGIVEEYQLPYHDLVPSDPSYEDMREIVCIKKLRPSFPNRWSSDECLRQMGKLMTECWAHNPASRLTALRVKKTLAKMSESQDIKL
Aurora kinase C (Homo sapiens), sequence (Q9UQB9 whole entry, the tested form may be a part): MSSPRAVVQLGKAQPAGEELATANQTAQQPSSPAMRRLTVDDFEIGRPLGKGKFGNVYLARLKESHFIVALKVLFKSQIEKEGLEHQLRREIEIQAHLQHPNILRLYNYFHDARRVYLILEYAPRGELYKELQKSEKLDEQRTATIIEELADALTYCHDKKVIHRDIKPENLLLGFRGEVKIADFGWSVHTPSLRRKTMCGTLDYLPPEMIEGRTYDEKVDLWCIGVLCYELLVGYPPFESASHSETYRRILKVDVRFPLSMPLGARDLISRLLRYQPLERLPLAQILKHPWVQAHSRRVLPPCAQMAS

| Structure (SMILES) | Activity [1] [%] | Activity [2] [%] | Activity [3] [%] | Activity [4] [%] | Activity [5] [%] | Activity [6] [%] | Activity [7] [%] | Activity [8] [%] | Activity [9] [%] | Activity [10] [%] | Activity [11] [%] | Activity [12] [%] | Activity [13] [%] | Activity [14] [%] | Activity [15] [%] | Activity [16] [%] | Activity [17] [%] | Activity [18] [%] | Activity [19] [%] | Activity [20] [%] | other results |
| --- | --- | --- | --- | --- | --- | --- | --- | --- | --- | --- | --- | --- | --- | --- | --- | --- | --- | --- | --- | --- | --- |
| CCC(=O)Nc1ccc(C(=O)Nc2ccc(Nc3ncc4c(n3)N(C)c3ccc(C)cc3C(=O)N4C)cc2)cc1 | 68 | 86 | 100 | 78 | 70 | 70 | 100 | 100 | 62 | 48 | 100 | 87 | 100 | 88 | 63 | 83 | 82 | 94 | 82 | 85 | Activity [21]: 1.3%; Activity [22]: 99%; Activity [23]: 89%; Activity [24]: 84% |
| C=CC(=O)Nc1ccc(C(=O)Nc2ccc(Nc3ncc4c(n3)N(C)c3ccc(C)cc3C(=O)N4C)cc2)cc1 | 88 | 96 | 88 | 77 | 100 | 68 | 100 | 100 | 100 | 76 | 94 | 89 | 83 | 99 | 84 | 64 | 94 | 93 | 100 | 84 | Activity [21]: 49%; Activity [22]: 92%; Activity [23]: 96%; Activity [24]: 98% |
